Reference: ChEMBL document CHEMBL2034818, “Synthesis and evaluation of boronic acids as inhibitors of Penicillin Binding Proteins of classes A, B and C” (Bioorg Med Chem, 2012)
Changes are numbered by the printed parent chain.

Key:
[1] = target: D-alanyl-D-alanine carboxypeptidase (Actinomadura sp. R39) (UniProt P39045); test: Inhibition of Actinomadura sp. R39 PBP using S2d as substrate assessed as residual activity at 1 mM incubated for 60 mins prior to substrate addition by DTNB-based spectrophotometry in presence of triton X 100
Summary of the method: (§1)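 R39 (Actinomadura, prepared per Granier), 3.5 nM, pre-incubated with inhibitor 60 min at 25 °C in 10 mM sodium phosphate pH 7.2, 100 mM NaCl, 100 mM D-alanine, 0.01 mg/mL BSA; inhibitors from DMF stock, 1% DMF final. Residual activity from initial rate of S2d (1 mM) hydrolysis with DTNB (1 mM), read at 412 nm, corrected for spontaneous hydrolysis; triplicates, uninhibited control six replicates per plate.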

[2] = target: T1, Penicillin-binding protein 2X (Streptococcus pneumoniae R6) (UniProt P59676); test: Inhibition of penicillin-sensitive Streptococcus pneumoniae R6 PBP2x using S2d as substrate assessed as residual activity at 1 mM incubated for 60 mins prior to substrate addition by DTNB-based spectrophotometry in presence of triton X 100
T1 sequence (whole entry): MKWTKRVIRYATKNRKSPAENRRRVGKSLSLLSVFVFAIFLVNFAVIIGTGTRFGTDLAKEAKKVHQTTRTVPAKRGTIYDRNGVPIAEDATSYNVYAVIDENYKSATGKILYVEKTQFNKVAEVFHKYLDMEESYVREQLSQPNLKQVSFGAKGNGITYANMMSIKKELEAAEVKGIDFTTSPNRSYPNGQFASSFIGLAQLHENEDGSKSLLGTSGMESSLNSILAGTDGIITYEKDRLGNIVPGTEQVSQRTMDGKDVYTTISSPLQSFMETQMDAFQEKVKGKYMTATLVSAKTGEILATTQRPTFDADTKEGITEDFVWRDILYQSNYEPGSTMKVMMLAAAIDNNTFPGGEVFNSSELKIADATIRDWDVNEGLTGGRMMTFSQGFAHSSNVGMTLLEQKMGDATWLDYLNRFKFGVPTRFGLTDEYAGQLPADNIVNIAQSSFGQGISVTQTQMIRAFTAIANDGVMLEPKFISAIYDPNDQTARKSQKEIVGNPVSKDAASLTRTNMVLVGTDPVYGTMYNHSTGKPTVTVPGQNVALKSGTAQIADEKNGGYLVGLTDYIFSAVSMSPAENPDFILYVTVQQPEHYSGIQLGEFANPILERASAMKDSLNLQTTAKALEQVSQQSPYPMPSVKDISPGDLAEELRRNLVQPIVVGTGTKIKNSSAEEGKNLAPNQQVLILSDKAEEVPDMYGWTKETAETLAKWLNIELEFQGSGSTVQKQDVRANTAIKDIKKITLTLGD
Summary of the method: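 PBP2xR6 (0.09 µM) pre-incubated with inhibitor for 60 min at 25 °C in 10 mM sodium phosphate pH 7.0, 0.01 mg/mL BSA, with 0.01% Triton X-100. 1% DMF final. S2d (1 mM) and DTNB (1 mM) then added. Initial hydrolysis rate read at 412 nm. Triplicates. Uninhibited activity from six replicates per plate.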

[3] = target: D-alanyl-D-alanine carboxypeptidase (Actinomadura sp. R39) (UniProt P39045); test: Inhibition of Actinomadura sp. R39 PBP using S2d as substrate assessed as residual activity at 1 mM incubated for 60 mins prior to substrate addition by DTNB-based spectrophotometry; summary of the method: as §1
Streptococcus pneumoniae [4] = test: Inhibition of Streptococcus pneumoniae PBP1b assessed as residual activity at 1mM incubated for 60 mins prior to fluoresceyl-ampicillin labelling measured after 20 mins by SDS-PAGE analysis in the presence of triton X 100
Summary of the method: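 Assay A: purified S. pneumoniae PBP1b (0.7 µM) pre-incubated with inhibitor in 10 mM sodium phosphate pH 7.0, 60 min, 25 °C, 0.01% Triton X-100. Remaining active enzyme labelled with fluoresceyl-ampicillin (10 µM), 20 min; reaction stopped, run on SDS-PAGE, fluorescence of the band quantified as residual activity.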

Enterococcus faecium = test: Inhibition of penicillin-resistant Enterococcus faecium PBP5fm assessed as residual activity at 1 mM incubated for 4 hrs prior to prior to fluoresceyl-ampicillin labelling measured after 20 mins by SDS-PAGE analysis
[5] = target: T1, Penicillin-binding protein 2X (Streptococcus pneumoniae R6); test: Inhibition of penicillin-sensitive Streptococcus pneumoniae R6 PBP2x using S2d as substrate assessed as residual activity at 1 mM incubated for 60 mins prior to substrate addition by DTNB-based spectrophotometry
Summary of the method: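 S. pneumoniae PBP2x-R6, 0.09 µM, pre-incubated with inhibitor in 10 mM sodium phosphate pH 7.0 with 0.01 mg/mL BSA, 60 min, 25 °C; 1% DMF final. S2d (1 mM) plus DTNB (1 mM) then added; residual activity taken from initial hydrolysis rate at 412 nm, corrected for spontaneous hydrolysis; triplicates, six no-inhibitor controls per plate.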

Staphylococcus aureus = test: Inhibition of penicillin-resistant Staphylococcus aureus PBP2a assessed as residual activity at 1 mM incubated for 4 hrs prior to prior to fluoresceyl-ampicillin labelling measured after 20 mins by SDS-PAGE analysis
[6] = target: T2, Penicillin-binding protein 2x (Streptococcus pneumoniae serotype 4 (strain ATCC BAA-334 / TIGR4)) (UniProt P14677); test: Inhibition of penicillin-resistant Streptococcus pneumoniae 5204 PBP2x using S2d as substrate assessed as residual activity at 1 mM incubated for 4 hrs prior to substrate addition by DNTB-based spectrophotometry in the presence of triton X 100
T2 sequence (whole entry): T1 sequence (whole entry) with M385T

[7] = Inhibition of Streptococcus pneumoniae PBP1b using PATP thioester as substrate incubated for 60 mins prior to substrate addition by DNTB-based spectrophotometry in the presence of triton X 100
Summary of the method: (§2)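 Assay B: S. pneumoniae PBP1b (0.2 µM) pre-incubated with inhibitor 60 min at 25 °C in 10 mM sodium phosphate pH 7.0, 100 mM D-alanine, 0.01 mg/mL BSA, 0.01% Triton X-100. Residual activity from initial rates of PATP thioester (5 mM) hydrolysis with DTNB (1.0 mM); IC50 by non-linear regression of residual activity across concentrations.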

Streptococcus pneumoniae [8] = test: Inhibition of Streptococcus pneumoniae PBP1b using PATP thioester as substrate assessed as residual activity at 100 uM incubated for 60 mins prior to substrate addition by DNTB-based spectrophotometry in the presence of triton X 100; summary of the method: as §2
[9] = target: T3, D-alanyl-D-alanine carboxypeptidase (Actinomadura sp. R39, UniProt P39045); test: Inhibition of Actinomadura sp. R39 PBP using S2d as substrate incubated for 60 mins prior to substrate addition by DTNB-based spectrophotometry
Summary of the method: (§3)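 PBP purified per earlier method. Pre-incubation: enzyme with inhibitor (DMF stock, 1% DMF final) at 25 °C for 60 min. Buffer for R39 (3.5 nM): 10 mM sodium phosphate pH 7.2, 100 mM NaCl, 100 mM D-alanine, 0.01 mg/mL BSA. Buffer for PBP2xR6: 10 mM sodium phosphate pH 7.0, 0.01 mg/mL BSA. S2d (1 mM) and DTNB (1 mM) then added. Initial hydrolysis rate read at 412 nm. Triplicates. IC50 by non-linear regression of residual activity over a concentration range, with 0.01% Triton X-100.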

[10] = target: T4, Penicillin-binding protein 2X (Streptococcus pneumoniae R6, UniProt P59676); test: Inhibition of penicillin-sensitive Streptococcus pneumoniae R6 PBP2x using S2d as substrate incubated for 60 mins prior to substrate addition by DTNB-based spectrophotometry; summary of the method: as §3
T4 sequence (P59676 whole entry): T1 sequence (whole entry)

[11] = target: T2, Penicillin-binding protein 2x (Streptococcus pneumoniae serotype 4 (strain ATCC BAA-334 / TIGR4)); test: Inhibition of penicillin-resistant Streptococcus pneumoniae 5204 PBP2x using S2d as substrate assessed as residual activity at 1 mM incubated for 4 hrs prior to substrate addition by DNTB-based spectrophotometry
[12] = target: T3, D-alanyl-D-alanine carboxypeptidase; test: Binding affinity to Actinomadura sp. R39 PBP
Streptococcus pneumoniae [13] = test: Inhibition of Streptococcus pneumoniae PBP1b using PATP thioester as substrate assessed as residual activity at 1 mM incubated for 60 mins prior to substrate addition by DNTB-based spectrophotometry in the presence of triton X 100; summary of the method: as §2

D-alanyl-D-alanine carboxypeptidase (Actinomadura sp. R39), sequence (P39045 whole entry): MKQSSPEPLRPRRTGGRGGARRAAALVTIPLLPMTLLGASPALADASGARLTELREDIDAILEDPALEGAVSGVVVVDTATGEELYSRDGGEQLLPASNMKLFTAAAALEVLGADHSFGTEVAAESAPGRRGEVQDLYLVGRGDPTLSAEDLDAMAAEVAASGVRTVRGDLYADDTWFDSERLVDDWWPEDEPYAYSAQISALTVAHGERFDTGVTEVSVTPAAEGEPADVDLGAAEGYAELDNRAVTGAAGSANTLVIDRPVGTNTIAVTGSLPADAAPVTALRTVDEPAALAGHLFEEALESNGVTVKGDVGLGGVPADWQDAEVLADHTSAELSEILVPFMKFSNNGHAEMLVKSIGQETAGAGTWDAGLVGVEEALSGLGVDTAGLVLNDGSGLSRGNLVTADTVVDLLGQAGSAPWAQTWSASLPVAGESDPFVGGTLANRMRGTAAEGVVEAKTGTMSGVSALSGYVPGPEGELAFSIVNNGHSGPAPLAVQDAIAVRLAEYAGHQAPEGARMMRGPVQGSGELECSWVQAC
T3 sequence (P39045 whole entry): as above

Row | Compound | Activity [1] [%] | Activity [2] [%] | Activity [3] [%] | Activity (Streptococcus pneumoniae [4]) [%] | Activity (Enterococcus faecium) [%] | Activity [5] [%] | Activity (Staphylococcus aureus) [%] | Activity [6] [%] | IC50 [7] [µM] | Activity (Streptococcus pneumoniae [8]) [%] | IC50 [9] [µM] | IC50 [10] [µM] | Activity [11] [%] | Ki [12] [µM] | Activity (Streptococcus pneumoniae [13]) [%]
1 | O=C(NCB(O)O)c1cccs1 | 73 | 66 | – | – | – | – | – | – | – | – | – | – | – | – | –
2 | COc1cccc(OC)c1C(=O)NCC(=O)O | – | – | 87 | – | – | – | – | – | – | – | – | – | – | – | –
3 | O=C(CCC1CCCC1)NCB(O)O | – | – | 71 | 59 | 85 | 79 | 100 | 98 | – | – | – | – | – | – | –
4 | O=C(NCB(O)O)c1c(F)cccc1F | – | – | 6 | – | 88 | 40 | 91 | 86 | 7 | 7 | 35 | 906 | – | – | –
5 | O=C(Cc1ccccc1[N+](=O)[O-])NCB(O)O | – | – | 52 | – | 84 | 31 | 85 | – | – | 52 | – | 339 | 86 | – | –
6 | O=C(Cc1ccccc1Cl)NCB(O)O | – | – | 57 | 24 | 88 | 26 | 77 | – | – | 96 | – | 649 | 90 | – | –
7 | O=C(NCB(O)O)c1ccc(Cl)cc1 | – | – | 73 | 29 | 93 | 89 | 100 | – | – | 70 | – | – | 101 | – | –
8 | NCB(O)O | – | – | 99 | – | – | – | – | – | – | – | – | – | – | – | –
9 | COc1ccc(C(=O)NCB(O)O)cc1OC | – | – | 81 | 90 | 78 | 82 | 75 | 98 | – | – | – | – | – | – | –
10 | O=C(NCB(O)O)c1ccccc1Cl | 15 | 31 | – | – | 97 | – | 81 | 70 | – | 20 | 85 | 262 | – | 42 | –
11 | O=C(NCB(O)O)c1ccccc1[N+](=O)[O-] | 0 | 21 | – | – | 88 | – | 92 | 108 | – | 24 | 0.6 | 138 | – | 0.36 | –
12 | O=C(Cc1ccccc1)NCB(O)O | – | – | 29 | – | 83 | 57 | 90 | 97 | – | – | 320 | – | – | 125 | 56
13 | O=C(NCB(O)O)c1ccccc1 | 80 | – | – | 56 | 79 | 78 | 81 | – | – | – | – | – | 81 | – | –
14 | CC(=O)NCB(O)O | – | – | 74 | – | – | 100 | – | – | – | – | – | – | 97 | – | 87
15 | O=C(Cc1ccc(Cl)cc1)NCB(O)O | – | – | 71 | 20 | 88 | 32 | 89 | 82 | – | 69 | – | 376 | – | – | –
16 | O=C(NCB(O)O)c1ccccc1F | – | – | 30 | – | 83 | 56 | 88 | 106 | – | 14 | 505 | – | – | – | –
17 | COc1ccc(C(=O)NCB(O)O)c(OC)c1 | 69 | 69 | – | 18 | 86 | – | 91 | 97 | – | 76 | – | – | – | – | –
18 | COc1ccccc1C(=O)NCB(O)O | – | – | 43 | – | – | 86 | – | – | – | 67 | – | – | 99 | – | 1
19 | O=C(NCB(O)O)c1ccccc1C(F)(F)F | – | – | 5 | 69 | – | 44 | – | – | – | – | 15 | 481 | 109 | – | –
20 | COc1ccc(C(=O)NCB(O)O)cc1 | – | – | 50 | 38 | 81 | 81 | 92 | – | – | 82 | – | – | 94 | – | –
